Bioassay records deposited in PubChem BioAssay by Johns Hopkins Ion Channel Center.
Only some compounds are listed: those with a hit (about 3.7% of all), similar ones and a draw of the others.
KCNK9 block = human KCNK9 channel inhibition | Q9NPC2 | 1.2% of 310,000 active | B-score at 10 µM | HEK293 KCNK9, FluxOR thallium flux fluorescence; stronger effect = lower value;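 active means ratio B-score over 3 SD below the library mean, with starting fluorescence within 5 SD of its mean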;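 further: negative B-score means less thallium flux so channel inhibition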
hERG protect = compounds protecting human hERG from proarrhythmic drug block; Q12809; CHO-hERG, FluxOR thallium flux, dofetilide IC70 present; activation (rescue from dofetilide block), less the hit threshold, % at 10 µM; 0.51% of 310,000 active;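 active means activation above the mean of controls blocked by dofetilide plus 5 SD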;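 further: thallium influx through hERG after potassium depolarization seen as dye fluorescence rise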
Kir21 block = blocks the mouse Kir2.1 inward-rectifier potassium channel | 0.85% of 310,000 active | HEK293-Kir2.1, FluxOR thallium flux fluorescence; stronger effect = lower value | B-score at 10 µM | P35561;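 active means fluorescence ratio B-score at or below minus 3 SD of library scores, with starting-brightness B-score within 2 SD, cut at about -4.2 in these data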;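 further: channel flux triggered by added potassium and thallium sulfate stimulus; B-score of peak minus minimum fluorescence over baseline after thallium stimulus; more negative B-score means stronger Kir2.1 block with less thallium influx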
KCNQ1 block = inhibitors of human KCNQ1 potassium channel | CHO-K1 KCNQ1, FluxOR thallium flux fluorescence; stronger effect = higher value | 1.3% of 310,000 active | P51787 | B-score at 10 µM;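 active means compounds whose thallium flux B-score, printed positive for inhibition, exceeds three library SD while starting fluorescence stays within three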;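 further: channel opened by potassium depolarization with thallium stimulus after 20 min compound exposure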
KCNK3 block = human KCNK3 channel inhibition, primary screen | B-score at 10 µM | 0.84% of 340,000 active | AID 602410 | CHO-KCNK3 thallium flux, FluxOR fluorescence; stronger effect = lower value | O14649;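 active means B-score under library mean minus 4 SD, starting fluorescence ratio at most library mean plus 5 SD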;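 further: more negative B-score means stronger inhibition of thallium flux through KCNK3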
Target sequence (O14649 whole entry, looked up): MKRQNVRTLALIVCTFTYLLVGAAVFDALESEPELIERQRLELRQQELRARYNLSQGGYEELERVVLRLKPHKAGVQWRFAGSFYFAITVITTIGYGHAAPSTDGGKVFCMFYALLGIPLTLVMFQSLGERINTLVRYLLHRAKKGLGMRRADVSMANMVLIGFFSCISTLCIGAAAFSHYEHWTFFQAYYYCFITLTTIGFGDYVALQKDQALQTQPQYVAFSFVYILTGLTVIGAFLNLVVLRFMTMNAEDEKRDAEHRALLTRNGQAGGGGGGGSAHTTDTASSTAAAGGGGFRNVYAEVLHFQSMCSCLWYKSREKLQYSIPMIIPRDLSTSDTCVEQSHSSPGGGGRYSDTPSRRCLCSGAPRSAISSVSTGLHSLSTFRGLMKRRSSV
KCNQ1 pot = human KCNQ1 channel potentiation or activation | P51787 | AID 2648 | CHO-K1 KCNQ1, thallium flux FluxOR fluorescence; stronger effect = higher value | B-score at 10 µM | 0.35% of 310,000 active;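 active means fluorescence ratio B-score, a plate-corrected score, at least three library SD, with initial intensity B-score within 5 SD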
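Schedule – 37 °C overnight plating, 90-min dark dye load, 20-min compound pretreatment · System – stable KCNQ1 CHO-K1 line · Probe or stimulus – thallium- and potassium-containing depolarizing buffer · Measured by – kinetic FluxOR fluorescence, 10 s baseline plus 110 s post-stimulus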
Active calls of the source: *; i = inactive; x = not tested or not shown.

SMILES | KCNK9 block | hERG protect | Kir21 block | KCNQ1 block | KCNK3 block | KCNQ1 pot
Cc1ccc2nc(C)cc(C(=O)N/N=C/c3ccncc3)c2c1 | i | -2 | 0.1 | i | i | i
CC[n+]1c(/C=C/c2ccc(OC(C)=O)c(OC)c2)ccc2ccccc21 | i | -11 | -0.05 | i | i | i
O=C(NC1CCCCC1)C(c1ccccc1)N(Cc1ccc2c(c1)OCO2)C(=O)c1cnsn1 (stereo unspecified) | i | -2 | -0.65 | 6* | i | i
Cc1cccc(Cn2c(Cc3ccccc3)nc3ccccc32)c1 | i | -13 | -11* | i | i | i
CCN1C(=O)[C@H]2[C@@H](c3ccc(-c4ccc(F)cc4)c(OC)c3)N[C@@](CC(C)C)(C(=O)OC)[C@H]2C1=O | -12* | -14 | -0.09 | i | x | i
CCN1C(=O)[C@H]2[C@H]3CN=C(SCC(=O)c4ccccc4)N3[C@@](CC)(C(=O)OC)[C@H]2C1=O | x | x | x | x | i | x
O=C(CCC1CCCCC1)Nc1cc(Cl)ccc1N1CCOCC1 | x | x | x | x | -9* | x
O=C(Nc1nc(-c2cccnc2)cs1)c1ccccc1Cl | i | 41* | 0.19 | i | i | i
O=C(NC(=S)Nc1ccccc1N1CCOCC1)c1ccco1 | i | -9 | 0.83 | i | i | i
C=C[C@]1(C)C=C2CCC3[C@](C)(CCC[C@@]3(C)C(=O)O)C2CC1 (stereo partly specified) | i | 0 | 1.4 | i | i | 9*
COc1ccccc1-c1cnnc(N/N=C/c2ccc(-c3cccc(Br)c3)o2)n1 | -6.8* | -6 | -3.1 | i | i | i
O=C(Cc1ccccc1)Nc1ccc(NC(=O)c2cccc(Cl)c2)cc1 | i | -2 | 1.6 | i | i | i
[N-]=[N+]=NCCN1CCN(CCc2ccccc2)CCC1=O | i | -7 | -0.99 | i | i | i
C=CCNCc1ccc(C(=O)NCCCCCCC)cc1[N+](=O)[O-] | i | 3 | -0.78 | i | i | i
CC(=O)Nc1sc(NC(=O)c2ccccc2)nc1-c1cccs1 | i | 5.5* | 0.73 | i | i | i
CN1CCN(c2cc(N3CCc4ccccc4C3)c(F)cc2[N+](=O)[O-])CC1 | i | -23 | -4.7* | i | i | i
CCOc1ccccc1C(=O)Nc1cccc2cccnc12 | i | -9 | 0.07 | i | i | i
CN1CCN(C(=O)CN(c2ccccc2)S(=O)(=O)N(C)C)CC1 | i | 0 | 1.5 | i | x | i
S=c1[nH]cnc2scc(-c3ccccc3)c12 | i | 60* | -0.58 | i | i | 18*
CCOc1cc(CNCCc2ccc(S(N)(=O)=O)cc2)cc(Cl)c1OCc1ccccc1 | i | -22 | -3.7 | i | i | i
COc1ccc(Cc2nn3c(-c4ccccc4Br)nnc3s2)cc1 | i | -4 | 1.5 | i | i | i
Cc1cc(C=C2C(=O)c3ccccc3C2=O)c(C)n1-c1ccc(Cl)cc1 | -7* | -9 | 1.8 | i | i | i
N#C/C(=C\c1ccc([N+](=O)[O-])o1)c1nc2ccccc2[nH]1 | i | -12 | -2 | 6* | x | i
O=C1c2ccccc2-c2onc3ccc(N4CCCC4)c1c23 | i | -12 | -1.7 | i | i | i
O=C(Cc1cccc(NC(=O)C2CCN(C(=O)C3CCCC3)CC2)c1)Nc1cccc(C(=O)N2CCOCC2)c1 | x | x | x | x | i | x
SMILES | KCNK9 block | hERG protect | Kir21 block | KCNQ1 block | KCNK3 block | KCNQ1 pot
NC(=O)NC(=O)COC(=O)c1ccc(Cl)c(S(=O)(=O)N(Cc2ccccc2)c2ccc(Cl)cc2)c1 | i | -10 | 0.09 | i | i | i
Cc1nc2c3cc(F)ccc3n(Cc3ccccc3)c2s1 | i | -1 | 3.1 | i | i | i
Cc1cccc(OCC(O)CN2CCc3ccccc3C2)c1 (stereo unspecified) | i | -11 | -8.8* | i | i | i
Cc1cc(C)c(S(=O)(=O)N/N=C/c2ccc([N+](=O)[O-])o2)c(C)c1 | i | -7 | 0.06 | i | i | i
CCCCn1nnc(NC(=S)NC(=O)c2ccc(-c3cccc(Cl)c3Cl)o2)n1 | i | 7.4* | 2.2 | i | i | i
O=[N+]([O-])c1cccc(NC(=S)NCCc2ccccc2)c1 | i | -15 | 1.2 | 8* | i | i
Cn1nc(C(F)(F)F)c(CN2CC(C)(C)C2=O)c1N1CCOCC1 | i | 5.0* | -0.12 | i | i | i
CCOC(=O)CCNCc1ccc(OC)c(OC)c1 | i | -9 | -0.12 | i | i | i
N#C/C(=C(/O)c1ccc(-c2cccc([N+](=O)[O-])c2)o1)c1nc2ccccc2s1 | i | -11 | 1.8 | 7* | i | i
COc1ccc(OC)c(NS(=O)(=O)c2c(C(=O)N3CCCCCC3)c(C)n(C)c2C)c1 | i | -8 | -0.27 | i | i | i
C=C/C(C)=C/CC1C(=C)CCC2C(C)(C(=O)O)CCCC12C (stereo unspecified) | i | -9 | 2.4 | i | i | i
C/C(=N\N(c1ccccc1)c1ccccc1)c1ccc(O)cc1 | i | -11 | -5.1* | i | i | i
CN(Cc1c(F)cccc1Cl)C(=O)c1cc2ccccc2o1 | i | -13 | -0.2 | i | i | i
N#Cc1ccccc1N1CCN(C(=O)c2ccc(NC(=O)c3ccc(Br)o3)cc2)CC1 | x | x | x | x | i | x
CCc1ccc(OCC(=O)NNC(=O)C2CCC2)cc1 | i | -6 | -1.5 | i | i | i
COc1ccc(-c2nnc(-c3ccc(C)cc3)o2)cc1 | i | -2 | -0.69 | i | i | i
CCCCC(CC)CN1C(=O)/C(=C/c2ccncc2)SC1=S (stereo unspecified) | i | -3 | -3.5 | 7* | i | i
O=C(O)C1Oc2ccccc2C1c1ccccc1 (stereo unspecified) | x | x | x | x | i | x
CCc1ccc(C(=O)CN2CCSC2=N)cc1 | i | -2 | -4.5* | i | i | i
C=CCn1cc(CN2CCC(C(=O)Nc3cccc(-c4cccc(Cl)c4)c3)CC2)c(C)n1 | i | -25 | -3.8 | i | i | i
COc1cc2c(cc1OC)CN(C(=O)c1cccc(S(=O)(=O)N3CCc4ccccc43)c1)CC2 | x | x | x | x | i | x
CC(C)(C)OC(=O)NCCCCCNC(=O)c1[nH]cnc1C(=O)N[C@@H](Cc1ccccc1)C(=O)OCc1ccccc1 | i | -11 | 1.8 | 9* | i | i
O=C(NCc1nc2ccccc2[nH]1)c1ccc(S(=O)(=O)N2CCCC2)cc1 | i | 8.1* | -0.82 | i | i | i
CCC1([N+](=O)[O-])COC(c2ccc(OC)cc2)OC1 (stereo unspecified) | x | x | x | x | i | x
CC(=O)Nc1cccc(C(=O)/C=C/c2ccc(Br)cc2)c1 | i | -17 | -6* | i | i | i
CCc1noc(C)c1C(=O)NNC(=O)COc1ccccc1C | x | x | x | x | i | x
